Experimental data taken from ChEMBL document CHEMBL3763118, “Trioxolane-Mediated Delivery of Mefloquine Limits Brain Exposure in a Mouse Model of Malaria” (ACS Med Chem Lett, 2015).
Active and inactive are the calls of the source. The rule behind the calls is not given here.

Assays:
Plasmodium falciparum = experiment: Antiplasmodium activity against Plasmodium falciparum W2 by flow cytometry; format: functional, organism-based
Method in brief: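 Activity against P. falciparum, reported as EC50, the mean of three or six separate determinations.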

[1] = Stability in human plasma after 120 mins by LC/MS analysis; format: ADME, cell-free; conditions: read-out: Stability
Method in brief: (§1)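 Compounds were incubated at 37 °C in human plasma or whole blood for 240 min (120 min in some plasma cases). The value is the percent of parent remaining.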

Plasmodium berghei [2] = experiment: Antimalarial activity against Plasmodium berghei infected in Swiss-Webster mouse assessed as mouse survival at 9.5 mg/kg qd for 4 days administered via oral gavage; format: functional, organism-based
Method in brief: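 Female Swiss-Webster mice (n = 5 per arm) were inoculated with 10^6 P. berghei parasites. Oral gavage once daily for 4 days, starting on the day of inoculation; doses were equimolar across compounds. Parasitemia, morbidity and survival were followed daily for 28 days, with euthanasia as the protocol required.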

[3] = Terminal half life in Balb/c mouse at 50 mg/kg, ip by LC-MS/MS analysis; format: ADME, organism-based; conditions: in vivo, read-out: beta t1/2 (converted)
Method in brief: (§2)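 Noncompartmental plasma PK after one i.p. dose of 50 mg/kg in uninfected mice and in P. chabaudi-infected mice. Parameters are terminal t1/2, tmax, Cmax, AUCinf, CL/F, Vz/F, MRTlast and MRTinf. F is the fraction of drug reaching systemic exposure after the i.p. dose.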

[4] = Apparent oral clearance in Plasmodium chabaudi infected Balb/c mouse at 50 mg/kg, ip by LC-MS/MS analysis; format: ADME, organism-based; conditions: in vivo; method in brief: as §2
[5] = Mean residence time (infinity) in Balb/c mouse at 50 mg/kg, ip by LC-MS/MS analysis; format: ADME, organism-based; conditions: in vivo; method in brief: as §2
Plasmodium chabaudi [6] = experiment: Antimalarial activity against Plasmodium chabaudi infected in Balb/c mouse assessed as parastemia at 16.5 mg/kg, ip measured 7 day postinoculation (reference value: 34 +/- 2.3 %); format: functional
Method in brief: (§3)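 Mice infected with P. chabaudi received one i.p. dose on day 4 postinoculation. Parasitemia (%) was measured on days 4, 7 and 13 postinoculation and reported as mean ± SEM. Animals in poor health were sacrificed on day 8 as the protocol required.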

Plasmodium chabaudi [7] = experiment: Antimalarial activity against Plasmodium chabaudi infected in Balb/c mouse assessed as parastemia at 50 mg/kg, ip measured 7 day postinoculation (reference value: 34 +/- 2.3 %); format: functional; method in brief: as §3
Plasmodium chabaudi [8] = experiment: Antimalarial activity against Plasmodium chabaudi infected in Balb/c mouse assessed as parastemia at 16.5 mg/kg, ip measured 13 day postinoculation; format: functional; method in brief: as §3
[9] = Mean residence time (infinity) in Plasmodium chabaudi infected Balb/c mouse at 50 mg/kg, ip by LC-MS/MS analysis; format: ADME, organism-based; conditions: in vivo; method in brief: as §2
[10] = Stability in human plasma after 240 mins by LC/MS analysis; format: ADME, cell-free; conditions: read-out: Stability; method in brief: as §1
Plasmodium chabaudi [11] = experiment: Antimalarial activity against Plasmodium chabaudi infected in Balb/c mouse assessed as parastemia at 8 mg/kg, ip measured 7 day postinoculation (reference value: 34 +/- 2.3 %); format: functional; method in brief: as §3
[12] = AUC (infinity) in Balb/c mouse at 50 mg/kg, ip by LC-MS/MS analysis; format: ADME, organism-based; design: dose 50 mg/kg, time infinity, route intraperitoneal; conditions: in vivo; method in brief: as §2
[13] = Apparent volume of distribution during terminal phase in Balb/c mouse at 50 mg/kg, ip by LC-MS/MS analysis; format: ADME, organism-based; conditions: in vivo, read-out: Vz/F; method in brief: as §2
[14] = Tmax in Plasmodium chabaudi infected Balb/c mouse plasma at 50 mg/kg, ip by LC-MS/MS analysis; format: ADME, organism-based
Method in brief: (§4)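 Infected mice (P. chabaudi) each got one i.p. dose of 50 mg/kg of the trioxolane conjugate. Blood and brain were collected over 24 h. Plasma and brain were analysed for intact conjugate and for released mefloquine.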

[15] = Mean residence time (last) in Plasmodium chabaudi infected Balb/c mouse at 50 mg/kg, ip by LC-MS/MS analysis; format: ADME, organism-based; conditions: in vivo; method in brief: as §2
[16] = Apparent oral clearance in Balb/c mouse at 50 mg/kg, ip by LC-MS/MS analysis; format: ADME, organism-based; conditions: in vivo; method in brief: as §2
[17] = Cmax in Balb/c mouse at 50 mg/kg, ip by LC-MS/MS analysis; format: ADME, organism-based; design: dose 50 mg/kg, route intraperitoneal; conditions: in vivo; method in brief: as §2
[18] = Apparent volume of distribution during terminal phase in Plasmodium chabaudi infected Balb/c mouse at 50 mg/kg, ip by LC-MS/MS analysis; format: ADME, organism-based; conditions: in vivo, read-out: Vz/F; method in brief: as §2
[19] = AUC (infinity) in Plasmodium chabaudi infected Balb/c mouse at 50 mg/kg, ip by LC-MS/MS analysis; format: ADME, organism-based; design: dose 50 mg/kg, route intraperitoneal, time infinity; conditions: in vivo; method in brief: as §2
[20] = Tmax in Balb/c mouse at 50 mg/kg, ip by LC-MS/MS analysis; format: ADME, organism-based; conditions: in vivo; method in brief: as §2
Plasma [21] = experiment: Prodrug activation in Plasmodium chabaudi infected Balb/c mouse plasma assessed as mefloquine level at 50 mg/kg, ip at 24 hrs by LC-MS/MS analysis; format: organism-based; conditions: in vivo; method in brief: as §4
[22] = Tmax in Plasmodium chabaudi infected Balb/c mouse at 50 mg/kg, ip by LC-MS/MS analysis; format: ADME, organism-based; conditions: in vivo; method in brief: as §2
Plasma [23] = experiment: Prodrug activation in Plasmodium chabaudi infected Balb/c mouse plasma assessed as mefloquine level at 50 mg/kg, ip at 30 mins by LC-MS/MS analysis; format: organism-based; conditions: in vivo, 0.5 h; method in brief: as §4
Brain = experiment: Prodrug activation in Plasmodium chabaudi infected Balb/c mouse brain assessed as mefloquine level at 50 mg/kg, ip at 24 hrs by LC-MS/MS analysis; format: organism-based; conditions: in vivo; method in brief: as §4
[24] = Stability in human blood after 240 mins by LC/MS analysis; format: ADME; conditions: whole blood, read-out: Stability; method in brief: as §1
[25] = Terminal half life in Plasmodium chabaudi infected Balb/c mouse at 50 mg/kg, ip by LC-MS/MS analysis; format: ADME, organism-based; conditions: in vivo, read-out: beta t1/2 (converted); method in brief: as §2
Plasmodium chabaudi [26] = experiment: Antimalarial activity against Plasmodium chabaudi infected in Balb/c mouse assessed as parastemia at 8 mg/kg, ip measured 4 day postinoculation (reference value: 4.6 +/- 0.5 %); format: functional; method in brief: as §3
Plasmodium chabaudi [27] = experiment: Antimalarial activity against Plasmodium chabaudi infected in Balb/c mouse assessed as parastemia at 16.5 mg/kg, ip measured 4 day postinoculation (reference value: 4.6 +/- 0.5 %); format: functional; method in brief: as §3
Plasmodium chabaudi [28] = experiment: Antimalarial activity against Plasmodium chabaudi infected in Balb/c mouse assessed as parastemia at 50 mg/kg, ip measured 4 day postinoculation (reference value: 4.6 +/- 0.5 %); format: functional; method in brief: as §3
[29] = Cmax in Plasmodium chabaudi infected Balb/c mouse at 50 mg/kg, ip by LC-MS/MS analysis; format: ADME, organism-based; design: dose 50 mg/kg, route intraperitoneal; conditions: in vivo; method in brief: as §2
[30] = Ratio of drug level in human blood to plasma; format: ADME, cell-free; conditions: whole blood and plasma
[31] = Mean residence time (last) in Balb/c mouse at 50 mg/kg, ip by LC-MS/MS analysis; format: ADME, organism-based; conditions: in vivo; method in brief: as §2
Plasmodium chabaudi [32] = experiment: Antimalarial activity against Plasmodium chabaudi infected in Balb/c mouse assessed as parastemia at 50 mg/kg, ip measured 13 day postinoculation; format: functional; method in brief: as §3
[33] = Drug level in Plasmodium chabaudi infected Balb/c mouse brain at 10 mg/kg, ip at 24 hrs by LC-MS/MS analysis; format: ADME, organism-based; conditions: read-out: Drug uptake
Method in brief: (§5)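 P. chabaudi-infected mice given a single 10 mg/kg i.p. dose. Blood and brain were sampled over 24 h and analysed for drug concentrations. Plasma concentration–time course used; brain levels reported at three time points.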

Plasmodium chabaudi [34] = experiment: Antimalarial activity against Plasmodium chabaudi infected in Balb/c mouse assessed as parastemia at 10 mg/kg, ip measured 13 day postinoculation; format: functional
[35] = Tmax in Plasmodium chabaudi infected Balb/c mouse plasma at 10 mg/kg, ip by LC-MS/MS analysis; format: ADME, organism-based; method in brief: as §5
Plasmodium berghei [36] = experiment: Antimalarial activity against Plasmodium berghei infected in Swiss-Webster mouse assessed as decrease in parasitemia at 10 mg/kg qd for 4 days administered via oral gavage; format: functional, organism-based
Method in brief: (§6)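 Female Swiss-Webster mice (n = 5 per arm) inoculated with 10^6 P. berghei parasites. Compound or vehicle given by oral gavage once daily for 4 days, starting on the day of inoculation. Parasitemia, morbidity and mortality recorded daily over 28 days; mice euthanized as required by study protocol.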

Plasmodium chabaudi [37] = experiment: Antimalarial activity against Plasmodium chabaudi infected in Balb/c mouse assessed as parastemia at 10 mg/kg, ip administered as single dose measured 4 day postinoculation (reference value: 4.6 +/- 0.5 %); format: functional
Plasmodium chabaudi [38] = experiment: Antimalarial activity against Plasmodium chabaudi infected in Balb/c mouse assessed as parastemia at 10 mg/kg, ip administered as single dose measured 7 day postinoculation (reference value: 34 +/- 2.3 %); format: functional
Plasmodium berghei [39] = experiment: Antimalarial activity against Plasmodium berghei infected in Swiss-Webster mouse assessed as mouse survival upto day 28 at 10 mg/kg qd for 4 days administered via oral gavage; format: functional, organism-based; method in brief: as §6

In the case of `CC(C)(N)CNC(=O)O[C@H]1CCC[C@@]2(C1)OOC1(O2)C2CC3CC(C2)CC1C3` (some centres undefined), the EC50 (Plasmodium falciparum) is reported as 2.7 nM, the remaining at 2 h [1] is reported as 97% and the Activity (Plasmodium berghei [2]) is reported as “Active”.

`C[C@@H]1CC[C@H]2[C@@H](C)C(=O)O[C@@H]3O[C@@]4(C)CC[C@@H]1[C@]32OO4` [ARTEMISININ] showed an EC50 (Plasmodium falciparum) of 9.3 nM.

Work on `O=C(O[C@H]1CCC[C@@]2(C1)OOC1(O2)C2CC3CC(C2)CC1C3)N1CCCC[C@@H]1[C@@H](O)c1cc(C(F)(F)F)nc2c(C(F)(F)F)cccc12` (some centres undefined) yielded a half-life [3] of 8.41 h, a CL/F [4] of 61.2 mL/min/kg and an MRT inf [5] of 11 h. For the same compound, the Activity (Plasmodium chabaudi [6]) was 0.7%, the EC50 (Plasmodium falciparum) was 3 nM and the Activity (Plasmodium chabaudi [7]) was 0%. It also gave an Activity (Plasmodium chabaudi [8]) of 0.65%, an MRT inf [9] of 10.6 h and a remaining at 4 h [10] of 94%. For the same compound, the Activity (Plasmodium chabaudi [11]) was 33%, the AUC(0-inf) [12] was 34100 ng·h/mL and the Vd/F [13] was 17.8 L/kg. The Tmax [14] was 0.5 h, the MRT last [15] was 6.43 h and the CL/F [16] was 24.5 mL/min/kg. The Cmax [17] was 3620 ng/mL, the Vd/F [18] was 45.5 L/kg and the AUC(0-inf) [19] was 13600 ng·h/mL. For the same compound, the Tmax [20] was 1 h, the Drug metabolism (Plasma [21]) was “metabolite_detected” and the Tmax [22] was 2 h. The Drug metabolism (Plasma [23]) was “metabolite_notdetected”, the Drug metabolism (Brain) was 250 ng/mL and the remaining at 4 h [24] was 85%. For the same compound, the half-life [25] was 8.6 h, the Activity (Plasmodium chabaudi [26]) was 4.8% and the Activity (Plasmodium chabaudi [27]) was 4.5%. It also gave an Activity (Plasmodium chabaudi [28]) of 5.4%, a Cmax [29] of 1570 ng/mL and a blood plasma ratio [30] of 0.7. The MRT last [31] was 6.93 h and the Activity (Plasmodium chabaudi [32]) was 0%.

Compound `O[C@@H](c1cc(C(F)(F)F)nc2c(C(F)(F)F)cccc12)[C@H]1CCCCN1` (racemic) [(S,R)-MEFLOQUINE] has an EC50 (Plasmodium falciparum) of 2.5 nM, a concentration at 24 h [33] of 1400 ng/mL and a remaining at 4 h [10] of 97%. The Activity (Plasmodium chabaudi [34]) was 0%, the Tmax [35] was 5 min and the inhibition (Plasmodium berghei [36]) was “Active”. It also gave an Activity (Plasmodium chabaudi [37]) of 4.8%, an Activity (Plasmodium chabaudi [38]) of 0.02% and a remaining at 4 h [24] of 95%. For the same compound, the Activity (Plasmodium berghei [39]) was “Active” and the blood plasma ratio [30] was 1.6.

`CC(C)(N)CNC(=O)C[C@H]1CC[C@]2(CC1)OOC1(O2)C2CC3CC(C2)CC1C3` (some centres undefined) gave an EC50 (Plasmodium falciparum) of 2.5 nM and a blood plasma ratio [30] of 1.5.
